In the library only some 2.7% were active in any assay of this set; here they are far more common.
FLuc stim CS: affects firefly luciferase, flagging false hits in luciferase stimulation screens | P08659 | 200,000 tested, under 10 active | ATPlite luciferase biochemical, luminescence, 10 min; 0 = ATP-free wells, 1 = DMSO control | activation factor at 10 µM | AID 1027;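 active means luciferase activation factor, scaled between plate controls, of at least 2 with compound at 10 µM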
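System: cell-free luciferase reagent; medium: PBS as buffer for the ATP substrate; doses: test compounds dosed from 2 mM stocks in 100% DMSO; incubation: 10 min, room temperature; measured by: luminescence from luciferase reaction; read-out: luciferase activation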
DTT redox prof: compounds producing H2O2 with reducing agent – biochemical, NIH compound library profiling, artefact control for MLSCN library redox annotation, primary screen; DTT-dependent redox cycling H2O2, phenol red/HRP absorbance; 100% = 100 µM peroxide control, 0% = buffer; activation, % at 10 µM; 200,000 compounds, 0.03% hits;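 active means activation of at least 50% relative to the plate's high and low controls in the primary single-dose screen; inactive means activation below 50%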;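 further: compound incubated with DTT at 0.8 mM final as the reducing agent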
ABCG2 block: inhibitors of human ABCG2 transporter, ABCB1 counter-screen; inhibition, % at 6.6 µM; 190,000 compounds, 0.1% hits; AID 1325; Q9UNQ0; IgMXP3 cells, JC-1 efflux, flow cytometry;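 active means inhibition above 80%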
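Test system: IgMXP3 (ABCG2) plus far-red-tagged CCRF-Adr (ABCB1) cells. Reagent: JC-1 dye as substrate. Timing: 10 min exposure at 25 °C with rotation, no wash. Measured by: flow cytometric JC-1 green MFI at 530 nm. Read-out: percent efflux inhibition, scaled nicardipine 100% to DMSO 0%. Control set: nicardipine and DMSO wells.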
Measles CPE: protection of cells from measles virus. 140,000 compounds, 1.5% hits. Measles virus-infected cells, CPE protection, absorbance. protection (pct of control), % at 4 µM; in the data active means protection mostly above about 24%, no sharp cut-off; inactive means mostly below about 26%
ABCB1 block: blocks JC-1 efflux by human ABCB1 transporter; 190,000 compounds, 0.067% hits; AID 1326; CCRF-Adr cells, flow cytometry; inhibition, % at 6.6 µM; in the data active means inhibition above about 40%;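 further: higher value means more JC-1 retained so stronger ABCB1 efflux block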
Target sequence (P08183 whole entry, looked up): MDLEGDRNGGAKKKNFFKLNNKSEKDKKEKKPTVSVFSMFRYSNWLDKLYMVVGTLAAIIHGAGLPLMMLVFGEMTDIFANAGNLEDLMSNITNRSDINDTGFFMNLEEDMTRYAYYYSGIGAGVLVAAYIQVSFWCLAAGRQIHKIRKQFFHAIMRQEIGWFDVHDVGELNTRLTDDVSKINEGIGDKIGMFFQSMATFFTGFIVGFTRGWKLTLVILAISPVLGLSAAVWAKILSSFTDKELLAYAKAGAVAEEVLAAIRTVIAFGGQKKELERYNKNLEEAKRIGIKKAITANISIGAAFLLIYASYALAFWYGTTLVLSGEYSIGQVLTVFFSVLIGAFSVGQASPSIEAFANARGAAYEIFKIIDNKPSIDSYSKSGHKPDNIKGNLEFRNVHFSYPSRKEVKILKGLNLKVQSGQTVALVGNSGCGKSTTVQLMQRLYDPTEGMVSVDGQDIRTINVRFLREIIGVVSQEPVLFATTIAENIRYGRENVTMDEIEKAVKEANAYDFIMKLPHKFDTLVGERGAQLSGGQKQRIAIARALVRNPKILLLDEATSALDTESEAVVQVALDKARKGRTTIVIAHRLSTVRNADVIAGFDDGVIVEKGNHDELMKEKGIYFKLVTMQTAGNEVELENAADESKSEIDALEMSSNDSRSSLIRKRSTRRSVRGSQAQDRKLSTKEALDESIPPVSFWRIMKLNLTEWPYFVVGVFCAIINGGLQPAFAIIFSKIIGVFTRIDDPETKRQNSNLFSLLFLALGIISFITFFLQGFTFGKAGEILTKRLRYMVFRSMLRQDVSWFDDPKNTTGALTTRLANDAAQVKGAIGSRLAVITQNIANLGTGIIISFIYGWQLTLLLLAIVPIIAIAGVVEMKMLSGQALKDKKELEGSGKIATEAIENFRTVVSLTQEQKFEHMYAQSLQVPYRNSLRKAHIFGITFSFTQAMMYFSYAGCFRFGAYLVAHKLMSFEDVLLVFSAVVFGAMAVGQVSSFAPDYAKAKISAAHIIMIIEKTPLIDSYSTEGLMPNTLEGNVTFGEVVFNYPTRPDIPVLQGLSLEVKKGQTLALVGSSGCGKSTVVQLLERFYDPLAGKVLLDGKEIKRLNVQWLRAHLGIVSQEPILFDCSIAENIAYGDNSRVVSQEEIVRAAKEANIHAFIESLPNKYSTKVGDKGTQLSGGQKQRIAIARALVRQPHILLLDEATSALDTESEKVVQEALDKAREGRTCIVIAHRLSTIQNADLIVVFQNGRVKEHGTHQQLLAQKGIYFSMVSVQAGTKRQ
FLuc inh counter: Photinus pyralis luciferase inhibition counter-screen | P08659 | AID 1006 | inhibition, % at 10 µM | ATPLite firefly luciferase biochemical luminescence, 10 min | 200,000 compounds, 1.5% hits;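 active means inhibition above about 50% when tested at 10 µM, limit read from the data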
Each line names hits and unclear results; the compound was inactive in the other large screens.

Cc1ccc(C(=O)Nc2ccncc2)o1	none
CC(C)CC(=O)Nc1cccc(C(C)O)c1 (configuration not stated)	none (no result: Measles CPE)
O=C(N/N=C/C(Cl)=C/c1ccccc1)c1ccccn1	FLuc inh counter 80.6 (no result: Measles CPE)
CCc1nc2ccccc2n1CC(O)COCC1CC=CCC1 (configuration not stated)	none (no result: Measles CPE)
Clc1ccc(/C=N/NC2=Nc3cccc4cccc2c34)cc1	none
Cn1c(=O)c2c(nc(NCc3ccccc3)n2CCCc2ccccc2)n(C)c1=O	none
COc1ccccc1-n1cc(C(=O)NCC(=O)N2CCN(c3ccccc3)CC2)c2ccccc2c1=O	FLuc inh counter 70
O=[N+]([O-])c1cccc(-c2nnc(-c3ccc4c(c3)OCO4)o2)c1	none
C=CCN1CC(O)=C(c2nc3ccccc3[nH]2)C1=N	none (no result: Measles CPE)
CC(C)C[C@H](NC(=O)Nc1cccc(Br)c1)C(=O)O	Measles CPE 63
COc1ccc(NS(=O)(=O)c2ccc(OC)c(NC(=O)CCC3CCCC3)c2)cc1	none
O=C1Nc2ccccc2C(=O)N2CCCCC12 (configuration not stated)	none (no result: Measles CPE)
Cc1ccc(-c2nc(N)s[n+]2-c2ccccc2)cc1	FLuc inh counter 80
COc1cc(-c2nnc(SCC(=O)OC3CCCCC3)o2)cc(OC)c1OC	none
COc1ccc(N2C(=O)[C@@H]3Cc4ccccc4CN3C2=O)cc1	Measles CPE 31.5
CSc1ccccc1NC(=O)Cn1c(-c2cscn2)nc2ccccc21	Measles CPE 96.2
Cc1nccc(-c2ccc(-n3cnc4ccccc43)cc2)n1	Measles CPE 28.6 (no result: ABCG2 block, ABCB1 block)
Cc1cc(N=NC(=O)c2ccccc2)ccc1O	none (no result: Measles CPE)
Cc1nn(-c2nc3ccccc3s2)c(C)c1Oc1ccccc1O	Measles CPE 43.8
Cc1ccc2nc(-c3ccc(SCC(=O)Nc4nnc(C)s4)nc3)[nH]c2c1	FLuc inh counter 56
O=C(O)CSc1nnc(-c2ccccc2)o1	Measles CPE 33.2
Cc1ccnc(Nc2nc3ccccc3o2)n1	FLuc inh counter 68.6
CCOC(=O)N1CCN(CC(O)COC(CC)c2ccccc2)CC1 (configuration not stated)	Measles CPE 46.8
CS(=O)(=O)N1CCN(Cc2ccc([N+](=O)[O-])cc2)CC1	none (no result: Measles CPE)
Cc1nc2cc(Nc3nnc(-c4ccccc4)c4ccccc34)ccc2n1C	FLuc inh counter 92
Cc1ccc(OCCC(=O)OCC(=O)Nc2cc(S(=O)(=O)N(C)C)ccc2C)cc1	FLuc inh counter 58 (no result: Measles CPE)
CC(=O)c1c(OC(=O)c2ccc(C)cc2)c2ccccc2n1C	Measles CPE 71.2
O=C(NCCc1ccccc1)c1cc(S(=O)(=O)N2CCOCC2)ccc1F	none
CCOc1ccc(S(=O)(=O)Nc2ccc(O)c(Sc3ncn[nH]3)c2)cc1	none
O=C(NCCc1c[nH]c2ccccc12)C(F)(F)F	Measles CPE 45.4
COc1ccc(OCC(=O)N/N=C/c2ccncc2)cc1	none (no result: Measles CPE)
C=CCSc1nnc(NC(=O)c2cccc(S(=O)(=O)N(C)c3ccccc3)c2)s1	none
COC(=O)CSc1nc2ccccc2o1	Measles CPE 42.8
CCOC(=O)C1Cc2c([nH]c3ccccc23)CN1 (configuration not stated)	Measles CPE 42
COc1c2c(nc3ccccc13)OC(C(C)(O)COC(C)=O)C2 (configuration not stated)	Measles CPE 32.3
CSc1ccc(Cl)c(C(=O)Nc2ccc(Cl)cn2)c1	none (no result: Measles CPE)
CC1CCC(n2c(=S)[nH]c3ccccc3c2=O)CC1 (configuration not stated)	none
CCOC(=O)c1ccc2ncc(-c3ccccc3)nc2c1	FLuc inh counter 74.3 (no result: Measles CPE)
Cc1cccc(-c2noc(CCCC(=O)Nc3cccnc3)n2)c1	Measles CPE active
COc1ccc(C2(C(=O)Nc3ccccc3)CCOCC2)cc1	none
COc1ccc2c(c1)c(=O)oc1cc(O)ccc12	none (no result: Measles CPE)
O=C(NCc1ccc2c(c1)OCO2)C1CCC(CNS(=O)(=O)c2ccccc2)CC1 (configuration not stated)	none
COc1cccc(NC(=O)Nc2ccc(CC(=O)O)cc2)c1	none (no result: Measles CPE)
CCC(=O)Nc1cc2nn(-c3ccccc3)nc2cc1Cl	FLuc inh counter 74
CCCCn1c(N)c(NCC(C)C)c(=O)[nH]c1=O	none
Cn1c(=O)c2c(nc(SCC(=O)NCc3ccco3)n2C)n(C)c1=O	Measles CPE 33
Clc1ccc(-n2nnc(-c3nccs3)n2)cc1Cl	FLuc inh counter 59 (no result: Measles CPE)
CN1CCN(CCCN(Cc2cccs2)C(=S)Nc2ccc(Cl)cc2)CC1	none (no result: Measles CPE)
Cc1cc(/C=N\NC(=O)COc2cccc3cccnc23)c(C)n1-c1ccccc1	FLuc inh counter 71.4
COc1cc(/C=C/C(=O)C2C(=O)C=C(C)OC2=O)cc(OC)c1O (configuration not stated)	none
Cc1ccsc1/C=C1/C(=O)NN(c2ccccc2)C1=O	FLuc inh counter 59 (no result: Measles CPE)
Cc1ccc(-c2cc(C)nc3ncnn23)cc1	Measles CPE 47
Cc1ccc(-c2nc(N)sc2CC(=O)OCC(=O)NC2CCCC(C)C2C)cc1 (configuration not stated)	Measles CPE 26
O=C(CSc1nc2ccccc2o1)Nc1ccc(Cl)cc1	Measles CPE 26.4
CC(=O)Nc1ccc2c(c1)nc1n2CCSC1	none
CN1C(N)=NC(=O)/C1=C/c1ccc(OC(F)(F)F)cc1	none (no result: Measles CPE)
O=C(OCC(=O)N1CCN(c2ccccc2)CC1)C1=COCCO1	none
COC(=O)c1ccc(OC(=O)c2ccco2)cc1	none
CCOc1cc(/C=N/NC(N)=O)cc(Br)c1OCC(=O)Nc1cccc2ccccc12	Measles CPE 45
COc1ccc(C(=O)N2CCN(c3ccc([N+](=O)[O-])c(-n4nc(C)cc4C)c3)CC2)cc1	Measles CPE 23
COc1ccc(CC2(C)OC(c3ccc(Cl)cc3)=NN2C(C)=O)cc1 (configuration not stated)	none
Cc1ccc(NC(=O)COC(=O)C2CC2C)c(S(=O)(=O)N2CCCCC2)c1 (configuration not stated)	none
Cc1ccc(-n2nnc(-c3nccs3)n2)cc1	FLuc inh counter 96 (no result: Measles CPE)
Oc1c(Br)cc(C=Nc2ccc3nc(-c4ccccc4)[nH]c3c2)c(O)c1Br	FLuc inh counter 55.9 (no result: Measles CPE)
CC(C)=CC(=O)OCC(=O)Nc1cc(C)ccc1C	none (no result: Measles CPE)
C=CCn1c(SCC(=O)NC2CCCCC2)nc2ccccc2c1=O	none (no result: Measles CPE)

Source: PubChem BioAssay
